Test results: ChEMBL document CHEMBL1157871, “Synthesis and preliminary evaluation of peptidomimetic inhibitors of human beta-secretase” (Eur J Med Chem, 2010)
pIC50: −log10 of the molar value.

Experiments:
Beta-secretase 1 [1] = biological target: T1, Beta-secretase 1 (Homo sapiens, UniProt P56817); assay: Inhibition of human recombinant BACE1 using fluorescent peptide substrate at 10 ug/ml after 5 mins
Procedure, shortened: (§1)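 FRET assay using a peptide substrate carrying a fluorophore and quencher on either side of a β-secretase cleavage site. Recombinant human BACE-1 was diluted in 0.1 M sodium acetate (pH 4.0) and added to the samples, then shaken 5 min. Fluorogenic Peptide Substrate IV in the same buffer was added and shaken 5 min. Read-out: ex 320 nm/em 405 nm; activity taken as ΔF/min relative to standard.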

Beta-secretase 1 [2] = biological target: T1, Beta-secretase 1; assay: Inhibition of human recombinant BACE1 using fluorescent peptide substrate after 5 mins; procedure, shortened: as §1

T1 sequence (P56817 whole entry): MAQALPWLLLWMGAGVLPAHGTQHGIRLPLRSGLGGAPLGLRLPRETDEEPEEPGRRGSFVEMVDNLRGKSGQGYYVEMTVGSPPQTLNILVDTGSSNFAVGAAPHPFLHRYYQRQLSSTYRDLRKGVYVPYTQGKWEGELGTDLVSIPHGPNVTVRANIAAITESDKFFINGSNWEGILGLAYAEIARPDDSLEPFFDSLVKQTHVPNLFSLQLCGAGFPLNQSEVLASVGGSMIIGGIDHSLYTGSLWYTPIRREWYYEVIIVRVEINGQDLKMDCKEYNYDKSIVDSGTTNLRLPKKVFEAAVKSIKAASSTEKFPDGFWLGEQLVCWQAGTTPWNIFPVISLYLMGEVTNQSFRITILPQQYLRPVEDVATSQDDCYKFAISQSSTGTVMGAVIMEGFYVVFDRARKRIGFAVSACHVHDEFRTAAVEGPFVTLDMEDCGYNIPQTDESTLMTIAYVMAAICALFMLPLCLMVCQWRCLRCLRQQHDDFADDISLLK

| inhibition (Beta-secretase 1 [1]) [%] | pIC50 (Beta-secretase 1 [2]) | SMILES |
| --- | --- | --- |
| 25.1 | – | COc1ccc(CC(=O)N[C@@H](CO)C(=O)N[C@@H](CC(C)C)[C@@H](O)C[C@@H](C)C(=O)NCc2ccccc2)cc1 |
| 11.2 | 5.16 | CC(C)CNC(=O)[C@H](C)C[C@H](O)[C@H](CC(C)C)NC(=O)[C@H](Cc1ccccc1)NC(=O)c1ccccc1 |
| 37.2 | – | CC(C)CNC(=O)[C@H](C)C[C@H](O)[C@H](CC(C)C)NC(=O)[C@H](Cc1ccc([N+](=O)[O-])cc1)NC(=O)/C=C/c1ccccc1 |
| 50.5 | – | CC(C)[C@H](NC(=O)[C@H](CO)NC(=O)OC(C)(C)C)[C@@H](O)C[C@@H](C)C(=O)NCc1ccccc1 |
| -1.56 | – | CC(C)[C@H](NC(=O)OC(C)(C)C)C(=O)N[C@@H](Cc1ccccc1)C(=O)N[C@@H](C(C)C)[C@@H](O)C[C@@H](C)C(=O)NCc1ccccc1 |
| 7.61 | – | CC(C)CNC(=O)[C@H](C)C[C@H](O)[C@H](CC(C)C)NC(=O)[C@H](Cc1ccc([N+](=O)[O-])cc1)NC(=O)c1cc([N+](=O)[O-])cc([N+](=O)[O-])c1 |
| 10.5 | 5.58 | CC(C)CNC(=O)[C@H](C)C[C@H](O)[C@H](CC(C)C)NC(=O)[C@H](Cc1ccc([N+](=O)[O-])cc1)NC(=O)c1ccc([N+](=O)[O-])cc1 |
| 22.8 | – | CC(C)CNC(=O)[C@H](C)C[C@H](O)[C@H](CC(C)C)NC(=O)[C@H](Cc1ccccc1)NC(=O)/C=C/c1ccccc1 |
| 59.7 | 4.71 | CC(C)CNC(=O)[C@H](C)C[C@H](O)[C@H](CC(C)C)NC(=O)[C@H](Cc1ccccc1)NC(=O)/C=C/c1ccc(C(F)(F)F)cc1 |
| -0.71 | – | CC[C@H](C)[C@H](NC(=O)OC(C)(C)C)C(=O)N[C@@H](Cc1ccccc1)C(=O)N[C@@H](CC(C)C)[C@@H](O)C[C@@H](C)C(=O)NCC(C)C |
| 18.3 | 5.42 | COc1ccc(C(=O)N[C@@H](Cc2ccc([N+](=O)[O-])cc2)C(=O)N[C@@H](CC(C)C)[C@@H](O)C[C@@H](C)C(=O)NCC(C)C)cc1OC |
| 25.8 | – | CC(C)CNC(=O)[C@H](C)C[C@H](O)[C@@H](NC(=O)[C@H](Cc1ccccc1)NC(=O)OC(C)(C)C)C(C)C |
| -2.37 | – | CC(C)CNC(=O)[C@H](C)C[C@H](O)[C@H](CC(C)C)NC(=O)[C@H](Cc1ccccc1)NC(=O)[C@@H](NC(=O)OC(C)(C)C)C(C)C |
| 14.7 | – | COc1ccc(C(=O)N[C@@H](Cc2ccccc2)C(=O)N[C@@H](CC(C)C)[C@@H](O)C[C@@H](C)C(=O)NCC(C)C)cc1OC |
| 1.47 | 4.80 | CC(C)CNC(=O)[C@H](C)C[C@H](O)[C@H](CC(C)C)NC(=O)[C@H](Cc1ccccc1)NC(=O)c1ccc([N+](=O)[O-])cc1 |
| -2.46 | – | CC[C@H](C)[C@H](NC(=O)OC(C)(C)C)C(=O)N[C@@H](Cc1ccccc1)C(=O)N[C@@H](C(C)C)[C@@H](O)C[C@@H](C)C(=O)NCc1ccccc1 |

| inhibition (Beta-secretase 1 [1]) [%] | pIC50 (Beta-secretase 1 [2]) | SMILES |
| --- | --- | --- |
| 25.7 | – | CC(C)CNC(=O)[C@H](C)C[C@H](O)[C@H](CC(C)C)NC(=O)[C@H](Cc1ccc([N+](=O)[O-])cc1)NC(=O)c1cccc(Cl)c1 |
| 0.13 | 5.42 | CC(C)CNC(=O)[C@H](C)C[C@H](O)[C@H](CC(C)C)NC(=O)[C@H](Cc1ccc([N+](=O)[O-])cc1)NC(=O)/C=C/c1ccc(C(F)(F)F)cc1 |
| 16.9 | – | CC(C)CNC(=O)[C@H](C)C[C@H](O)[C@H](CC(C)C)NC(=O)[C@H](Cc1ccccc1)NC(=O)c1cccc(Cl)c1 |
| 40.3 | – | CC(C)CNC(=O)[C@H](C)C[C@H](O)[C@H](CC(C)C)NC(=O)[C@H](Cc1ccc([N+](=O)[O-])cc1)NC(=O)c1ccc2c(c1)OCO2 |
| 16.2 | 5.09 | CC(C)CNC(=O)[C@H](C)C[C@H](O)[C@H](CC(C)C)NC(=O)[C@H](Cc1ccccc1)NC(=O)c1ccc2c(c1)OCO2 |
| 0.91 | – | CC(C)CNC(=O)[C@H](C)C[C@H](O)[C@H](CC(C)C)NC(=O)[C@H](Cc1ccccc1)NC(=O)c1cc([N+](=O)[O-])cc([N+](=O)[O-])c1 |
| -0.1 | 5.33 | CC(C)CNC(=O)[C@H](C)C[C@H](O)[C@H](CC(C)C)NC(=O)[C@H](Cc1ccccc1)NC(=O)c1cccc2ccccc12 |
| 20.3 | – | CC(C)CNC(=O)[C@H](C)C[C@H](O)[C@H](CC(C)C)NC(=O)[C@H](Cc1ccccc1)NC(=O)c1ccc(Cl)cc1Cl |
| 23 | – | CC(C)[C@H](NC(=O)[C@H](Cc1ccccc1)NC(=O)OC(C)(C)C)[C@@H](O)C[C@@H](C)C(=O)NCc1ccccc1 |
| 54.6 | 5.64 | CC(C)CNC(=O)[C@H](C)C[C@H](O)[C@H](CC(C)C)NC(=O)[C@H](Cc1ccccc1)NC(=O)[C@H](CC(C)C)NC(=O)OC(C)(C)C |
| 22.2 | 5.37 | CC(C)CNC(=O)[C@H](C)C[C@H](O)[C@H](CC(C)C)NC(=O)[C@H](Cc1ccc([N+](=O)[O-])cc1)NC(=O)c1ccc(Cl)cc1Cl |
| 30.1 | – | CC(C)CNC(=O)[C@H](C)C[C@H](O)[C@@H](NC(=O)[C@H](Cc1ccc([N+](=O)[O-])cc1)NC(=O)OC(C)(C)C)C(C)C |
| 0.91 | – | CC(C)C[C@H](NC(=O)OC(C)(C)C)C(=O)N[C@@H](Cc1ccccc1)C(=O)N[C@@H](CC(C)C)[C@@H](O)C[C@@H](C)C(=O)NCc1ccccc1 |
| 16.4 | – | CC(C)C[C@H](NC(=O)[C@H](CO)NC(=O)/C=C/c1ccc(C(F)(F)F)cc1)[C@@H](O)C[C@@H](C)C(=O)NCc1ccccc1 |
| -4.43 | – | CC(C)CNC(=O)[C@H](C)C[C@H](O)[C@H](CC(C)C)NC(=O)[C@H](Cc1ccc([N+](=O)[O-])cc1)NC(=O)c1cccc2ccccc12 |
